Assay results: ChEMBL document CHEMBL1139225, “Metabolism-based identification of a potent thrombin receptor antagonist” (J Med Chem, 2007)
Values after ≈ are worked out from the molar mass of the structure shown.

Assays:
[1] = biological target: T1, Proteinase-activated receptor 1 (Homo sapiens, UniProt P25116); test: Displacement of [3H]haTRAP from PAR1 in human platelet membrane; format: cell membranes
T1 sequence (P25116 whole entry): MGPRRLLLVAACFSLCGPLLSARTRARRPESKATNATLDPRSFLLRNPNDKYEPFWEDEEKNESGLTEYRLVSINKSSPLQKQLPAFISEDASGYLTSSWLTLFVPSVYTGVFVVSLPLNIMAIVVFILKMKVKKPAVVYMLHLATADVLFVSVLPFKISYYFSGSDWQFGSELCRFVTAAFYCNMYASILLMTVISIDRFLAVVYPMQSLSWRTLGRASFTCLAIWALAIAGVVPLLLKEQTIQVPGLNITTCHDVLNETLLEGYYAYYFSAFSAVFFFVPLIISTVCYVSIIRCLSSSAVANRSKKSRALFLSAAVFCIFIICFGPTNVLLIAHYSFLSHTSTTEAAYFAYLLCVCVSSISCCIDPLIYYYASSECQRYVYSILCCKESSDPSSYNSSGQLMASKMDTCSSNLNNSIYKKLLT

[2] = AUC (0-24h) in cynomolgus monkey at 1 mg/kg, po; format: ADME, organism-based, Macaca fascicularis; set-up: time < 24 hr, dose 1 mg/kg, route oral; settings: plasma
Outline: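 Cynomolgus monkeys received a single oral dose of 1 mg/kg in 20% HPβCD. Blood levels were followed at various time points afterwards.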

[3] = AUC (0-24h) in Sprague-Dawley rat at 300 mg/kg, po after 1 day; format: ADME, organism-based; set-up: time < 24 hr, dose 300 mg/kg, route oral; settings: plasma
Outline: (§1)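 Fed male Sprague Dawley rats, four per group, given the compound orally once daily for 10 consecutive days in 0.4% methylcellulose (100 and 300 mg/kg groups). On day 1 and day 10, plasma concentrations of parent and hydroxylated metabolites were measured at 1, 2, 4, 8, 12 and 24 h, giving AUC(0-24 h) and Cmax.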

[4] = AUC (0-24h) in Sprague-Dawley rat at 300 mg/kg, po after 10 days; format: ADME, organism-based; set-up: time < 24 hr, dose 300 mg/kg, route oral; settings: plasma; outline: as §1
[5] = Cmax in Sprague-Dawley rat at 300 mg/kg, po after 1 day; format: ADME, organism-based; set-up: dose 300 mg/kg, route oral; settings: in vivo; outline: as §1
[6] = Cmax in Sprague-Dawley rat at 300 mg/kg, po after 10 days; format: ADME, organism-based; set-up: dose 300 mg/kg, route oral; settings: in vivo; outline: as §1
[7] = AUC (0-6h) in rat after oral administration; format: ADME, organism-based; set-up: time < 6 hr, route oral; settings: plasma
[8] = Plasma concentration in cynomolgus monkey at 24 hrs; format: ADME, organism-based, Macaca fascicularis
Outline: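 Cynomolgus monkeys were given an oral dose of 3 mg/kg in 0.4% methylcellulose. Plasma was sampled at 6 and 24 h and analysed by LC-MS/MS.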

[9] = AUC (0-6h) in rat at 10 mg/kg, po; format: ADME, organism-based; set-up: time < 6 hr, dose 10 mg/kg, route oral; settings: plasma
Outline: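 Rat oral pharmacokinetics at 10 mg/kg dosed in 20% HPβCD. Plasma exposure was reported as AUC(0-6).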

[10] = Solubility of the compound; format: physicochemical

IC50 [1] [nM]	SMILES	further results
38.5	C[C@H]1OC(=O)[C@@H]2C[C@@H]3C[C@H](O)CC[C@H]3[C@H](/C=C/c3ccc(-c4cccc(Cl)c4)cn3)[C@H]12	–
80	Cc1cccc(-c2ccc(/C=C/[C@H]3[C@@H]4CCC(F)(F)C[C@H]4C[C@H]4C(=O)O[C@H](C)[C@@H]34)nc2)c1	–
11	C[C@H]1OC(=O)[C@@H]2C[C@@H]3CC(F)(F)CC[C@H]3[C@H](/C=C/c3ccc(-c4ccccc4Cl)cn3)[C@H]12	–
28	C[C@H]1OC(=O)[C@@H]2C[C@@H]3CC(F)(F)CC[C@H]3[C@H](/C=C/c3ccc(-c4ccccc4F)cn3)[C@H]12	–
–	C[C@H]1OC(=O)[C@@H]2C[C@@H]3CC(=O)CC[C@H]3[C@H](/C=C/c3ccc(-c4cccc(C(F)(F)F)c4)cn3)[C@H]12	AUC(0-t) at 24 h [2]: 31 ng·h/mL
16.5	C[C@H]1OC(=O)[C@@H]2C[C@@H]3C[C@H](O)CC[C@H]3[C@H](/C=C/c3ccc(-c4cccc(Cl)c4Cl)cn3)[C@H]12	–
41	C[C@H]1OC(=O)[C@@H]2C[C@H]3[C@@H](CCC[C@@H]3O)[C@H](/C=C/c3ccc(-c4cccc(C(F)(F)F)c4)cn3)[C@H]12	AUC(0-t) at 24 h [3]: 49000 ng·h/mL; AUC at 24 h [4]: 150000 ng·h/mL; Cmax [5]: 29000 ng/mL; Cmax [6]: 79000 ng/mL; AUC(0-t) at 6 h [7]: 5760 ng·h/mL; concentration at 24 h [8]: 160 ng/mL
147	Cc1cccc(-c2ccc(/C=C/[C@H]3[C@@H]4CC[C@@H](O)C[C@H]4C[C@H]4C(=O)O[C@H](C)[C@@H]34)nc2)c1	–
1370	Cc1ccc(-c2ccc(/C=C/[C@H]3[C@@H]4CC[C@@H](O)C[C@H]4C[C@H]4C(=O)O[C@H](C)[C@@H]34)nc2)cc1	–
829	C[C@H]1OC(=O)[C@@H]2C[C@@H]3C[C@H](O)CC[C@H]3[C@H](/C=C/c3ccc(-c4ccc(F)cc4)cn3)[C@H]12	–
28	C[C@H]1OC(=O)[C@@H]2C[C@@H]3C[C@H](O)CC[C@H]3[C@H](/C=C/c3ccc(-c4cccc(F)c4)cn3)[C@H]12	–
53	C[C@H]1OC(=O)[C@@H]2C[C@H]3[C@@H](CCCC3(F)F)[C@H](/C=C/c3ccc(-c4cccc(C(F)(F)F)c4)cn3)[C@H]12	AUC(0-t) at 6 h [9]: 1200 ng·h/mL; solubility [10]: 5 µM (≈ 2.46 µg/mL)
